Test results published in ChEMBL document CHEMBL3232705, “Discovery of isoquinolinone indole acetic acids as antagonists of chemoattractant receptor homologous molecule expressed on Th2 cells (CRTH2) for the treatment of allergic inflammatory diseases” (J Med Chem, 2014).
Activity calls are given as the source filed them. The calls are words filed in the database; no cut-off is given here.

Assays:
[1] = Oral bioavailability in monkey at 10 mg/kg; format: ADME, organism-based, Macaca mulatta; details: rhesus monkey, in vivo
[2] = Cmax in dog at 10 mg/kg, po; format: ADME, organism-based, Canis lupus familiaris; parameters: dose 10 mg/kg, route oral; details: in vivo
Summary of the method: (§1)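 Single intravenous dose of 2 mg/kg and single oral dose of 10 mg/kg, given separately, in rat, dog and monkey. Clearance and half-life taken from the iv arm; Cmax from the oral arm.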

[3] = Half life in dog at 2 mg/kg, iv; format: ADME, organism-based, Canis lupus familiaris; parameters: dose 2 mg/kg, route intravenous; details: in vivo; summary of the method: as §1
Cytochrome P450 2C9 = Cytochrome P450 2C9 (Homo sapiens, UniProt P11712); test: Inhibition of CYP2C9 (unknown origin); format: ADME
[4] = Clearance in rat at 2 mg/kg, iv; format: ADME, organism-based; parameters: dose 2 mg/kg, route intravenous; details: in vivo; summary of the method: as §1
Thromboxane A2 receptor = biological target: T1, Thromboxane A2 receptor (Homo sapiens, UniProt P21731); test: Antagonist activity at TXA2 receptor (unknown origin) by FRET assay
T1 sequence (P21731 whole entry): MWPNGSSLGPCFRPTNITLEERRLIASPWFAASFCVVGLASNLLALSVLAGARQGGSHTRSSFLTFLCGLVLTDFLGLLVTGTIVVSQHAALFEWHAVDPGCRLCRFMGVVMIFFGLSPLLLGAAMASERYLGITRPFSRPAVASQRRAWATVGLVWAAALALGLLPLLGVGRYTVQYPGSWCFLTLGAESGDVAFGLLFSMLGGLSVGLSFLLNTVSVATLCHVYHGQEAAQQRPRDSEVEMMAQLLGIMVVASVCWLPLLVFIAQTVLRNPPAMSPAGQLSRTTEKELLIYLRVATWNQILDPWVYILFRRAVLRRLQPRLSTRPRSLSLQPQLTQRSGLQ

[5] = biological target: T2, Prostaglandin D2 receptor (Homo sapiens, UniProt Q13258); test: Binding affinity to DP1 receptor (unknown origin) by FRET assay
T2 sequence (Q13258 whole entry): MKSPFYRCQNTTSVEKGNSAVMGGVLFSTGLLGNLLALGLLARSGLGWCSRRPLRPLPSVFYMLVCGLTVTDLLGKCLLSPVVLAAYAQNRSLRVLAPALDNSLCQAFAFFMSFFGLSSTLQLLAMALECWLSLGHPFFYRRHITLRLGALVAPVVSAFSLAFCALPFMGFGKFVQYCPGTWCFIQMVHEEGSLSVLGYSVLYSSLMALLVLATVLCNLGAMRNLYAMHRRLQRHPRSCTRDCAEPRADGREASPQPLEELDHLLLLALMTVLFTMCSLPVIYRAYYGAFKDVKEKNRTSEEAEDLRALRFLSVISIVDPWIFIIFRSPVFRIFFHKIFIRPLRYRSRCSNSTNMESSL

Mus musculus [6] = test: Antiallergic inflammatory activity in oxazolone induced contact hypersensitivity mouse model assessed as reduction ear swelling at 3 mg/kg, po prior to oxazolone and 7 hrs post challenge measured after 24 hrs; format: functional
Summary of the method: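 Mice sensitized on the shaved abdomen with 2% oxazolone in ethanol one week before challenge. Dosed orally 1 h before the left ear was challenged with 10 μL of 2% oxazolone (ethanol on the right ear as control), then redosed 7 h after challenge. Ear thickness measured by micrometer; swelling taken as 24 h post-challenge minus pre-challenge thickness. Unpaired t test.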

Mus musculus [7] = test: Antiallergic activity in house dust mite-induced allergic airway disease BALB/c mouse model assessed as reduction in neutrophil level in bronchoalveolar lavage fluid at 40 mg/kg, po after 72 hrs of HDM challenge; format: functional, organism-based; parameters: dose 40 mg/kg; details: Lung
Summary of the method: (§2)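 BALB/c mice given house dust mite intratracheally via a catheter passed through the vocal cords. Test article 40 mg/kg orally once daily; dexamethasone 1 mg/kg ip once daily as reference. Total and differential BAL cells (eosinophils, macrophages, lymphocytes, neutrophils) counted 72 h after HDM challenge. Mean ± SEM, Mann–Whitney U test.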

Ovis aries [8] = test: Inhibition of Ascaris-induced airway bronchoconstriction in sheep assessed as inhibition of early phase allergic airway bronchoconstriction at 3 mg/kg, iv bid; format: functional, organism-based; parameters: dose 3 mg/kg
[9] = Clearance in dog at 2 mg/kg, iv; format: ADME, organism-based, Canis lupus familiaris; parameters: dose 2 mg/kg, route intravenous; details: in vivo; summary of the method: as §1
Ovis aries [10] = test: Inhibition of Ascaris-induced airway bronchoconstriction in sheep assessed as inhibition of bronchoalveolar lavage fluid inflammation at 1 mg/kg, iv qd for 7 days; format: functional, organism-based; parameters: dose 1 mg/kg; details: Lung
Summary of the method: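 Sheep given 1 mg/kg iv once daily for 7 days before Ascaris suum allergen challenge. Early and late responses read as airway resistance above baseline, compared with each animal's historical untreated values. After the AHR measurement, three bronchi per sheep were lavaged for cell counts.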

Cytochrome P450 1A2 = biological target: T3, Cytochrome P450 1A2 (Homo sapiens, UniProt P05177); test: Inhibition of CYP1A2 (unknown origin); format: ADME
T3 sequence (P05177 whole entry): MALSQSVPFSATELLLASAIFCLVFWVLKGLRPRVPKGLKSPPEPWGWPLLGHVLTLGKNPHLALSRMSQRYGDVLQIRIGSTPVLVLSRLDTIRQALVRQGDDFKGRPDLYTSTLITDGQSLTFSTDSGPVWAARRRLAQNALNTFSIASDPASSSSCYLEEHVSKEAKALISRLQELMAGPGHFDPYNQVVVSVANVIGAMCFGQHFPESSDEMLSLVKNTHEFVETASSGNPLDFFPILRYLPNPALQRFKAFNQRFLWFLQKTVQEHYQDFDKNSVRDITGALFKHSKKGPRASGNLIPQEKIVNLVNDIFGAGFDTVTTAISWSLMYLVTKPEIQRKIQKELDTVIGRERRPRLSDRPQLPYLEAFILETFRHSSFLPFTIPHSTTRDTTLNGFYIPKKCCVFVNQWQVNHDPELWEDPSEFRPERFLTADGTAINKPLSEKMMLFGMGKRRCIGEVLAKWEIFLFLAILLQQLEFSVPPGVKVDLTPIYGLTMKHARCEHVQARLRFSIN

Cytochrome P450 2D6 = Cytochrome P450 2D6 (Homo sapiens, UniProt P10635); test: Inhibition of CYP2D6 (unknown origin); format: ADME
[11] = Half life in monkey at 2 mg/kg, iv; format: ADME, organism-based, Macaca mulatta; parameters: dose 2 mg/kg, route intravenous; details: rhesus monkey, in vivo; summary of the method: as §1
[12] = biological target: T4, Prostaglandin D2 receptor 2 (Homo sapiens, UniProt Q9Y5Y4); test: Antagonist activity at human recombinant CRTh2 expressed in CHO-K1 cells by cAMP TR FRET assay; format: functional, cell-based
T4 sequence (Q9Y5Y4 whole entry): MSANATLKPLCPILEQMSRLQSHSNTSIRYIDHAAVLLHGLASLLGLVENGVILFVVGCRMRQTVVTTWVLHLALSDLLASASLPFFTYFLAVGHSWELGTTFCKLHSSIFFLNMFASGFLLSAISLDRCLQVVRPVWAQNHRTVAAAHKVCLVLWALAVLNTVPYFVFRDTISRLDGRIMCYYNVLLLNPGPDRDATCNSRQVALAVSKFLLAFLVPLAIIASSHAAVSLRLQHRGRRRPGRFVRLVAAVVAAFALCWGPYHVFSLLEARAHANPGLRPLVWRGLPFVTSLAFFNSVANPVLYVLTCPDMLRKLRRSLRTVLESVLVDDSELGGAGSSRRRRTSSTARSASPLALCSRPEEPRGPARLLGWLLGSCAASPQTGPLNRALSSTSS

Mus musculus [13] = test: Antiallergic activity in house dust mite-induced allergic airway disease BALB/c mouse model assessed as reduction in lymphocyte level in bronchoalveolar lavage fluid at 40 mg/kg, po after 72 hrs of HDM challenge; format: functional, organism-based; parameters: dose 40 mg/kg; details: Lung; summary of the method: as §2
[14] = biological target: T4, Prostaglandin D2 receptor 2; test: Binding affinity to human CRTH2 receptor
Summary of the method: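 Competitive binding assay at human CRTH2, measuring displacement of tritium-labeled PGD2 by test compound; IC50 derived.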

Rattus norvegicus = test: Oral bioavailability; details: in vivo

Chain of Cytochrome P450 2D6 (P10635 whole entry): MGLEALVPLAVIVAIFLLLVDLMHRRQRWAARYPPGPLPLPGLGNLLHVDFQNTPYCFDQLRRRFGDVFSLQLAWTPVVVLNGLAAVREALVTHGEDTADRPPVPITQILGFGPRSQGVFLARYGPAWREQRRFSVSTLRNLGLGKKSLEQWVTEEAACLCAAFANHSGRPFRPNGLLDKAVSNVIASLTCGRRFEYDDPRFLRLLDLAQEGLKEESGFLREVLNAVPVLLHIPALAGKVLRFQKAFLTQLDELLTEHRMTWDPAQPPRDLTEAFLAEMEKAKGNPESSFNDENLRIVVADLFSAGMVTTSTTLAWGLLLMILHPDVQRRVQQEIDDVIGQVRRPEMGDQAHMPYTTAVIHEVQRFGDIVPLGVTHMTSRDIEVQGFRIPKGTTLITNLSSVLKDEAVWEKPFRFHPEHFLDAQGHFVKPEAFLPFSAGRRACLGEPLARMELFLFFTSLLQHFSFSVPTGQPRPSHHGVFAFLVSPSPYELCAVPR
Chain of Cytochrome P450 2C9 (P11712 whole entry): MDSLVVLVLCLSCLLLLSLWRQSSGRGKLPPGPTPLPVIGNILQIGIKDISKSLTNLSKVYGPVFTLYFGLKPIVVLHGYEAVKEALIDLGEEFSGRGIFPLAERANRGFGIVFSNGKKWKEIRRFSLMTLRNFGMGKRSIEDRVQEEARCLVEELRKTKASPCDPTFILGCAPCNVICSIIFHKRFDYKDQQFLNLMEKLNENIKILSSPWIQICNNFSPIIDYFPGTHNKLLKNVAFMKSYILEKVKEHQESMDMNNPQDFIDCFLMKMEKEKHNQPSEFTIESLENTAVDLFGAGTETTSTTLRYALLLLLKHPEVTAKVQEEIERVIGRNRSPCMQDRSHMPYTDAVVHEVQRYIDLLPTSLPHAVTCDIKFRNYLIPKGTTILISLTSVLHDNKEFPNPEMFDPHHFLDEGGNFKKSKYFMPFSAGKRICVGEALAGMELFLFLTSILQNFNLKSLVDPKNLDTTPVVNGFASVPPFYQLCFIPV

bioavailability [1]: 69%
Cmax [2]: 2010 ng/mL
half-life [3]: 204 min
IC50 (Cytochrome P450 2C9): 55 µM
clearance [4]: 18 mL/min/kg
IC50 (Thromboxane A2 receptor): > 1000 nM
IC50 [5]: 16 µM
clearance [9]: 5.6 mL/min/kg
IC50 (Cytochrome P450 1A2): > 100 µM
IC50 (Cytochrome P450 2D6): > 100 µM
half-life [11]: 246 min
IC50 [12]: 6 nM
IC50 [14]: 1.4 nM
bioavailability (Rattus norvegicus): 35%
Compound: Cc1c(-c2cn(C(C)C)c(=O)c3ccccc23)c2cc(F)ccc2n1CC(=O)O
inhibition in vivo at 3 mg/kg (Mus musculus [6]): 50.5%
inhibition (Mus musculus [7]): Active
inhibition (Ovis aries [8]): inactive
inhibition (Ovis aries [10]): Active
inhibition (Mus musculus [13]): Active
